High-throughput results from PubChem.
CRFBP-R2 block: blocks CRF-induced signaling of the CRF-BP/CRF-R2 complex; inhibition, % at 11.8 µM; HEK293 CRF-R2/CRF-BP, CRF-induced calcium fluorescence; 350,000 compounds, 0.59% hits;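 active = inhibition of the ligand-induced calcium signal above about 50% at the single tested concentration, limit read from the data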
CRFBP-R2 agonist: CRF-BP/CRF-R2 complex agonism; HEK293 CRF-R2/CRF-BP, calcium dye fluorescence (FLIPR); percent of saturating CRF peptide response; activation, % at 13.2 µM; 350,000 compounds, 0.46% hits;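 active = activation of at least 50%, plus an integration ratio under a set limit after plate pattern correction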;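 note: plate controls were neutral control wells without compound for no effect and CRF at EC100 for full effect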
IMP-1 inhibitor: blocks Pseudomonas aeruginosa IMP-1 metallo-beta-lactamase; purified IMP-1, nitrocefin hydrolysis, epi-absorbance fluorescence; inhibition, % at 5.6 µM; 290,000 compounds, 0.45% hits;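 active = inhibition above the mean plus 3 SD of all compounds in the same screening run, cut at about 4.5% in these data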;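 note: 0% = IMP-1 with DMSO and 100% = DMSO wells lacking enzyme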
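Test system: recombinant IMP-1 enzyme, purified / Medium: HEPES buffer pH 7.1 with ZnSO4 and Brij 35 / Doses: single dose, 5.6 µM / Times: 25 °C, 15 min preincubation, 25 min reaction / Detection: Epi-absorbance via hydrolysed-nitrocefin quenching of white-plate fluorescence, 480/530 nm, EDTA stop / Evaluation: percent inhibition from optical density relative to buffer-blank wells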
TRPML3 agonist: agonists of human TRPML3 channel. Q8TDD5. HEK293 TRPML3-YFP, Fluo-8 calcium fluorescence; 100% = the carbachol control signal. activation, % at 3 µM. 220,000 compounds, 0.29% hits;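 active = activation above its plate's cutoff, the mean activation of the plate's test wells plus 3 SD, cut at about 12% in these data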;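 note: 0% = DMSO only wells and 100% = carbachol wells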
Target sequence (Q8TDD5 whole entry, looked up): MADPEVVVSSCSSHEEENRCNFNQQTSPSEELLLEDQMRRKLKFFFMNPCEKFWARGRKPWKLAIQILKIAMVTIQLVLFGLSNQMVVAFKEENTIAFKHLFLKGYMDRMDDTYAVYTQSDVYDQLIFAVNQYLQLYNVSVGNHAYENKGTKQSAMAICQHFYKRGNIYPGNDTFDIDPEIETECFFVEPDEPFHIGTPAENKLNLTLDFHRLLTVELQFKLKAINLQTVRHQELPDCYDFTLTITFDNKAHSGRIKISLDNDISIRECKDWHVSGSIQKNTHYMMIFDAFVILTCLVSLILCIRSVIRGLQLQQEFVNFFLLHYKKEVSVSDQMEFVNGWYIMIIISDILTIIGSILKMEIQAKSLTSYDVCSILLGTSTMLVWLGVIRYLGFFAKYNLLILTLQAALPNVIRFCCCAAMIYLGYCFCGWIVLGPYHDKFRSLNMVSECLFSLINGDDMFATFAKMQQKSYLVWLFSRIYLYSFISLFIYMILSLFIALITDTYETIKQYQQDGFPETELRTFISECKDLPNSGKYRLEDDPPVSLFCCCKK
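Material: HEK293 cells stably carrying human TRPML3-YFP; compound dosing: single dose, 3 µM final nominal compound, 0.3% DMSO final; incubation: 1-h 37 °C dye load, 5-s basal, 120-s post-compound reads; technique: Fluo-8 intracellular calcium fluorescence, excitation 470-495 nm, emission 515-575 nm; read-out basis: percent activation from peak-to-basal fluorescence ratio, scaled between DMSO and carbachol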
VIM-2 inhibitor: blocks Pseudomonas aeruginosa VIM-2 metallo-beta-lactamase; AID 1527; purified VIM-2, nitrocefin hydrolysis, epi-absorbance fluorescence; inhibition, % at 5.6 µM; 290,000 compounds, 0.89% hits;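 active = inhibition above the mean of all tested compounds plus 3 SD, cutoff set per screening run, cut at about 7.5% in these data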;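 note: red hydrolysis product quenches plate fluorescence so inhibitors raise well fluorescence; 0% = enzyme with DMSO and 100% = DMSO without enzyme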
TRPN1 ag: agonists of zebrafish TRPN1 channel; HEK293 zebrafish TRPN1-YFP, Fluo-8 calcium fluorescence; 100% = response to 87 µM carbachol; activation, % at 3 µM; 220,000 compounds, 0.18% hits; AID 1424;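 active = activation above its plate's cutoff, the mean activation of test wells on that plate plus 3 SD, cut at about 19% in these data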;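 note: 0% = DMSO alone and 100% = 87 µM carbachol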
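Assay system: Zebrafish TRPN1-YFP in HEK293 cells | Incubation: Dye loading 1 h at 37 °C, then 30 min room temperature | Measured by: Kinetic Fluo-8 fluorescence, ex 470-495, em 515-575 nm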
* = called active by the depositor; / = no result shown. Most compounds without a hit are left out; they make up all but 2.1% or so of the library.

SMILES	CRFBP-R2 block	CRFBP-R2 agonist	IMP-1 inhibitor	TRPML3 agonist	VIM-2 inhibitor	TRPN1 ag
Cc1ccc(C)c(OCCCC(=O)Nc2ccc(N3CCOCC3)cc2)c1	/	/	6.3*	1.5	-3.6	1.5
O=C(NO)c1cc(OCC(F)(F)F)ccc1OCC(F)(F)F	21.5	-0.1	-2.3	0.2	11.6*	1.0
O=C(NCCc1ccccc1)C1CC(=O)N(C2CCCCC2)C1 (centres undefined)	-2.2	-1.6	-3.2	/	-3.0	/
CC(C)(C)C(=O)/C=c1\s/c(=C\c2ccc(-c3ccc([N+](=O)[O-])cc3)o2)c(=O)n1CC(=O)NC(N)=O	-139.0	212.2*	-0.3	16.1*	0.4	30.8*
COC(=O)c1c(NS(=O)(=O)Cc2ccccc2)sc2c1CCCC2	5.8	-0.7	-1.2	0.2	-3.5	-1.0
Cc1cc(OCC(=O)NC2CCN(Cc3ccccc3)CC2)c2c(C)cc(=O)oc2c1	-8.8	1.0	-5.4	/	9.3*	/
CC(C)OC(=O)c1c(NS(=O)(=O)c2ccccc2)sc2c1CCCC2	5.2	76.4*	-3.7	0.0	-1.1	-1.0
CC(C)(C)C(=O)/C(=C/c1ccc(Cl)cc1)n1cncn1	54.6*	28.7	-4.0	/	-1.0	/
O=C(NNC(=O)C1CC=CCC1)c1ccccc1O (centres undefined)	-5.8	0.7	-3.3	/	-1.5	/
COc1ccc(NC(=O)C(Sc2ccccc2)c2ccccc2)c(OC)c1 (centres undefined)	51.1*	2.4	-2.0	0.5	-4.0	-2.1
CCc1cc(=O)oc2cc(C)cc(OC(=O)c3ccco3)c12	-15.2	0.5	-2.6	-0.1	11.0*	0.2
CC(NC(=O)NC(=O)c1cccc(Cl)c1)c1ccccc1 (centres undefined)	-20.6	1.8	-1.8	/	-1.4	/
O=C(/C=C/c1ccccc1)c1ccccn1	-19.1	0.8	-1.3	0.5	9.1*	-0.3
O=C(CCCC(=O)N1CCN(c2ccc([N+](=O)[O-])cc2)CC1)c1ccccc1	45.8	-0.8	-0.3	1.9	0.0	6.6
C=CCOc1c(CNc2cccc(C(=O)O)c2)cccc1OCC	64.0*	-1.1	-2.1	0.1	0.9	0.5
COc1ccccc1-c1ccc(/C=C2/C=C(C)OC2=O)o1	-5.3	13.1	-1.0	1.0	-1.0	-0.1
O=C1NCC(c2ccccc2)C1C(=O)N/N=C\c1ccc(-c2ccc(Cl)c(Cl)c2)o1 (centres undefined)	-12.8	0.2	-5.4	-0.6	-3.5	-0.6
O=C(CCc1nc(-c2ccccc2)no1)NCc1cccnc1	-7.8	1.4	-2.2	1.0	-4.5	-0.1
O=C(Cn1cc([N+](=O)[O-])ccc1=O)NCc1ccc(Cl)cc1Cl	0.0	-0.3	-1.6	/	-4.1	/
CC1=NN(C(=O)c2ccc(C)o2)C(O)(c2ccccc2)C1 (centres undefined)	-4.6	-0.8	45.6*	0.8	-0.9	-0.8
CCn1ncc(C(=O)Nc2ccc([N+](=O)[O-])cc2OC)c1C	51.1*	2.1	/	/	/	/
C=CCN(CC=C)C(=S)Nc1ccc(OC)c(OC)c1	8.4	0.5	-1.9	0.1	-2.8	0.6
COc1cccc(S(=O)(=O)N(C)C[C@@H]2OCc3cnnn3CCCC(=O)N([C@@H](C)CO)C[C@H]2C)c1	-10.2	0.5	/	/	/	/
COC(=O)c1ccc(CSc2nc3c(c(=O)n2-c2ccc(Br)cc2)SCC3)o1	61.3*	-1.0	2.9	1.2	-2.5	0.2
CC(C)n1cc(/C=N/NC(=O)COc2cccc3cccnc23)c2ccccc21	-39.1	-0.8	0.7	-0.4	2.0	-2.4
CCC(=N\NC(=O)COc1ccccc1OC)/C(CC)=N/NC(=O)COc1ccccc1OC	-10.1	-0.4	/	/	/	/
COC(=O)c1cn(C(=O)c2ccc3c(c2)OCO3)c2ccccc12	-11.7	6.0	/	/	/	/
O=C1C=C(O)c2cccc3cccc1c23	-20.1	6.3	-1.1	/	-0.9	/
CC1CN(S(=O)(=O)c2cccc(C(=O)OCC(=O)N3CCCCCC3)c2)CC(C)O1 (centres undefined)	3.2	0.3	/	/	/	/
CCOC(=O)c1sc(NC(=O)c2ccoc2C)c(C(N)=O)c1C	-8.6	-4.6	-0.4	/	8.0*	/
